In brackets after ≈: the same amount, converted by molar mass.
Experiments:
[1] = Clearance in cynomolgus monkey at 1 to 2 mg/kg, iv; type: ADME, organism-based, Macaca fascicularis; design: dose 1-2 mg/kg, route intravenous; details: in vivo
Procedure, shortened: (§1)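 Male cynomolgus monkeys received a single i.v. dose of about 1–2 mg/kg in isotonic phosphate-mannitol vehicle, given as cassettes (typically n ≤ 8). Plasma was protein-precipitated with 0.5% formic acid in acetonitrile and peptide measured by reversed-phase HPLC. Parameters were fitted with mono- or biexponential models.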

[2] = Half life in cynomolgus monkey at 1 to 2 mg/kg, iv; type: ADME, organism-based, Macaca fascicularis; design: dose 1-2 mg/kg, route intravenous; details: in vivo; procedure, shortened: as §1
[3] = system: Human immunodeficiency virus 1; experiment: Antiviral activity against HIV1 3B infected in human PBMCs by reverse transcriptase assay; type: functional, organism-based; details: Human immunodeficiency virus 1, 3B
Procedure, shortened: (§2)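 CD8-depleted activated PBMC targets infected at high MOI by spinoculation; infected cells incubated with uninfected targets at 2 × 10⁵ cells per well with serially diluted peptide for 9 days. Fresh compound added and samples taken every 2–3 days. Replication read by reverse transcriptase assay; IC50 from reduction in RT signal relative to infected untreated wells.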

[4] = system: Human immunodeficiency virus 1; experiment: Antiviral activity against HIV1 098 isolate infected in human PBMCs by reverse transcriptase assay; type: functional, organism-based; procedure, shortened: as §2
[5] = system: Human immunodeficiency virus 1; experiment: Antiviral activity against HIV1 098-T20 isolate infected in human PBMCs by reverse transcriptase assay; type: functional, organism-based; procedure, shortened: as §2
[6] = system: Human immunodeficiency virus 1; experiment: Antiviral activity against HIV1 098-T1249 isolate infected in human PBMCs by reverse transcriptase assay; type: functional, organism-based; procedure, shortened: as §2
[7] = system: Human immunodeficiency virus 1; experiment: Antiviral activity against HIV1 098-T651 isolate infected in human PBMCs by reverse transcriptase assay; type: functional, organism-based; procedure, shortened: as §2
[8] = system: Human immunodeficiency virus 1; experiment: Binding affinity to HIV1 gp41 heptad repeat 1 region assessed as thermal stability of HR1/HR2 peptide bundle complex at 1 uM in presence of 8M urea

Compound	clearance [1]	half-life [2]	IC50 [3]	IC50 [4]	IC50 [5]	IC50 [6]	IC50 [7]	Tm [8]
H-TTWEAWDRAIAEYAARIEALIRAAQELQEKLEAALREL-OH	0.0333 mL/min/kg	30.8 h	0.172 µg/mL	0.6 µg/mL	0.416 µg/mL	0.555 µg/mL	0.987 µg/mL	92 °C
CC[C@H](C)[C@H](NC(=O)[C@H](CC(C)C)NC(=O)[C@H](CO)NC(=O)[C@H](Cc1cnc[nH]1)NC(=O)[C@@H](NC(=O)[C@H](CC(C)C)NC(=O)[C@H](CO)NC(=O)[C@@H](NC(=O)[C@H](Cc1ccc(O)cc1)NC(=O)[C@H](CC(N)=O)NC(=O)[C@H](CC(N)=O)NC(=O)[C@@H](NC(=O)[C@H](CCC(=O)O)NC(=O)[C@H](CCCNC(=N)N)NC(=O)[C@H](CC(=O)O)NC(=O)[C@H](Cc1c[nH]c2ccccc12)NC(=O)[C@H](CCC(=O)O)NC(=O)[C@H](CCSC)NC(=O)[C@H](Cc1c[nH]c2ccccc12)NC(=O)[C@@H](NC(=O)[C@@H](N)CCSC)[C@@H](C)O)[C@@H](C)CC)[C@@H](C)O)[C@@H](C)CC)C(=O)N[C@@H](CCC(=O)O)C(=O)N[C@@H](CCC(=O)O)C(=O)N[C@@H](CO)C(=O)N[C@@H](CCC(N)=O)C(=O)N[C@@H](CC(N)=O)C(=O)N[C@@H](CCC(N)=O)C(=O)N[C@@H](CCC(N)=O)C(=O)N[C@@H](CCC(=O)O)C(=O)N[C@@H](CCCCN)C(=O)N[C@@H](CC(N)=O)C(=O)N[C@@H](CCC(=O)O)C(=O)N[C@@H](CCC(N)=O)C(=O)N[C@@H](CCC(=O)O)C(=O)N[C@@H](CC(C)C)C(=O)N[C@@H](CC(C)C)C(=O)N[C@@H](CCC(=O)O)C(=O)N[C@@H](CC(C)C)C(=O)O	6.2 mL/min/kg	1.2 h	0.008 µg/mL (≈ 1.69 nM)	0.032 µg/mL (≈ 6.78 nM)	0.039 µg/mL (≈ 8.26 nM)	0.137 µg/mL (≈ 29 nM)	4.97 µg/mL (≈ 1050 nM)	74 °C
H-TTWEAWDRAIAEYAARIEALIRAAQEQQEKLEAALREL-OH	0.15 mL/min/kg	17.9 h	0.012 µg/mL	0.045 µg/mL	0.028 µg/mL	0.025 µg/mL	0.044 µg/mL	86 °C
CC[C@H](C)[C@H](NC(=O)[C@H](CC(C)C)NC(=O)[C@H](CO)NC(=O)[C@H](Cc1cnc[nH]1)NC(=O)[C@H](NC(=O)[C@H](CC(C)C)NC(=O)[C@H](CO)NC(=O)[C@@H](NC(=O)[C@H](Cc1ccc(O)cc1)NC(=O)[C@H](CC(N)=O)NC(=O)[C@H](CC(N)=O)NC(=O)[C@@H](NC(=O)[C@H](CCC(=O)O)NC(=O)[C@H](CCCNC(=N)N)NC(=O)[C@H](CC(=O)O)NC(=O)[C@H](Cc1c[nH]c2ccccc12)NC(=O)[C@H](CCC(=O)O)NC(=O)[C@H](CCSC)NC(=O)[C@H](Cc1c[nH]c2ccccc12)NC(=O)[C@@H](NC(=O)[C@@H](N)CCSC)[C@@H](C)O)[C@@H](C)CC)[C@@H](C)O)[C@@H](C)CC)C(=O)N[C@@H](CCC(=O)O)C(=O)N[C@@H](CCC(=O)O)C(=O)N[C@@H](CO)C(=O)N[C@@H](CCC(N)=O)C(=O)N[C@@H](CC(N)=O)C(=O)N[C@@H](CCC(N)=O)C(=O)N[C@@H](CCC(N)=O)C(=O)N[C@@H](CCC(=O)O)C(=O)N[C@@H](CCCCN)C(=O)N[C@@H](CC(N)=O)C(=O)N[C@@H](CCC(=O)O)C(=O)N[C@@H](CCC(N)=O)C(=O)N[C@@H](CCC(=O)O)C(=O)N[C@@H](CC(C)C)C(=O)N[C@@H](CC(C)C)C(=O)O	7.2 mL/min/kg	0.3 h	0.008 µg/mL (≈ 1.79 nM)	0.033 µg/mL (≈ 7.36 nM)	0.06 µg/mL (≈ 13.4 nM)	0.151 µg/mL (≈ 33.7 nM)	7.6 µg/mL (≈ 1700 nM)	68 °C
H-TTWEAWDRAIAEYAARIEALIRALQEQQEKNEAALREL-OH	0.167 mL/min/kg	15.2 h	0.011 µg/mL	0.035 µg/mL	0.028 µg/mL	0.035 µg/mL	0.05 µg/mL	–
H-MTWMAWDRAIANYAALIHALIEAAQNQQEKNEAALLEL-OH	–	–	0.061 µg/mL	0.079 µg/mL	0.079 µg/mL	0.12 µg/mL	0.25 µg/mL	–
CC[C@H](C)[C@H](NC(=O)[C@H](CCC(N)=O)NC(=O)[C@H](C)NC(=O)[C@H](CCC(N)=O)NC(=O)[C@H](CCC(=O)O)NC(=O)[C@H](CC(C)C)NC(=O)[C@H](CC(C)C)NC(=O)[C@H](C)NC(=O)[C@@H](NC(=O)[C@@H](NC(=O)[C@H](CCCCN)NC(=O)[C@H](CCC(N)=O)NC(=O)[C@H](CCC(=O)O)NC(=O)[C@H](Cc1c[nH]c2ccccc12)NC(=O)[C@H](CCC(=O)O)NC(=O)[C@H](CCC(N)=O)NC(=O)[C@@H](N)Cc1c[nH]c2ccccc12)[C@@H](C)CC)[C@@H](C)O)C(=O)N[C@@H](CCC(N)=O)C(=O)N[C@@H](CCC(N)=O)C(=O)N[C@@H](CCC(=O)O)C(=O)N[C@@H](CCCCN)C(=O)N[C@@H](CC(N)=O)C(=O)N[C@@H](CCC(=O)O)C(=O)N[C@@H](Cc1ccc(O)cc1)C(=O)N[C@@H](CCC(=O)O)C(=O)N[C@@H](CC(C)C)C(=O)N[C@@H](CCC(N)=O)C(=O)N[C@@H](CCCCN)C(=O)N[C@@H](CC(C)C)C(=O)N[C@@H](CC(=O)O)C(=O)N[C@@H](CCCCN)C(=O)N[C@@H](Cc1c[nH]c2ccccc12)C(=O)N[C@@H](C)C(=O)N[C@@H](CO)C(=O)N[C@@H](CC(C)C)C(=O)N[C@@H](Cc1c[nH]c2ccccc12)C(=O)N[C@@H](CCC(=O)O)C(=O)N[C@@H](Cc1c[nH]c2ccccc12)C(=O)N[C@@H](Cc1ccccc1)C(=O)O	0.167 mL/min/kg	5.9 h	0.003 µg/mL (≈ 0.601 nM)	0.013 µg/mL (≈ 2.6 nM)	0.022 µg/mL (≈ 4.4 nM)	0.363 µg/mL (≈ 72.7 nM)	8.14 µg/mL (≈ 1630 nM)	59 °C
H-TTWEAWDRAIAEYAARIEALIRAAQEQQEKLEAVLREL-OH	0.0667 mL/min/kg	28.6 h	0.022 µg/mL	0.049 µg/mL	0.093 µg/mL	0.046 µg/mL	0.242 µg/mL	85 °C
H-TTWEAWDRAIAEYAARIEALIRALQEQQEKNEAILREL-OH	0.2 mL/min/kg	12.4 h	0.019 µg/mL	0.043 µg/mL	0.079 µg/mL	0.038 µg/mL	0.196 µg/mL	85 °C
enfuvirtide	0.667 mL/min/kg	8.8 h	0.006 µg/mL	0.05 µg/mL	0.526 µg/mL	55 µg/mL	47.8 µg/mL	< 5 °C

The next lines start with the values.

clearance [1]	half-life [2]	IC50 [3]	IC50 [4]	IC50 [5]	IC50 [6]	IC50 [7]	Tm [8]	Compound
1.43 mL/min/kg	1.2 h	0.006 µg/mL	0.013 µg/mL	0.022 µg/mL	0.072 µg/mL	1.31 µg/mL	78 °C	H-TTWEAWDRAIAEYAARIEALIRASQEQQEKNEAELREL-OH
–	–	0.012 µg/mL	0.021 µg/mL	0.056 µg/mL	0.037 µg/mL	0.167 µg/mL	80 °C	H-TTWEEWDREINEYTSRIESLIRESQEQQEKNEQELREL-OH
0.533 mL/min/kg	5.1 h	0.007 µg/mL	0.026 µg/mL	0.033 µg/mL	0.014 µg/mL	0.021 µg/mL	–	H-MTWEAWDRAIAEYAARIEALIRAAQEQQEKNEAALREL-OH
0.05 mL/min/kg	35.4 h	3.16 µg/mL	> 20 µg/mL	> 20 µg/mL	> 20 µg/mL	> 20 µg/mL	–	H-TTWEAWDRAIAEYAARIEALIRALQELQEKLEAILREL-OH
–	–	–	–	–	–	–	84 °C	CC[C@H](C)[C@H](NC(=O)[C@H](C)NC(=O)[C@H](CCCNC(=N)N)NC(=O)[C@H](CC(=O)O)NC(=O)[C@H](Cc1c[nH]c2ccccc12)NC(=O)[C@H](C)NC(=O)[C@H](CCC(=O)O)NC(=O)[C@H](Cc1c[nH]c2ccccc12)NC(=O)[C@@H](NC(=O)[C@@H](N)[C@@H](C)O)[C@@H](C)O)C(=O)N[C@@H](C)C(=O)N[C@@H](CCC(=O)O)C(=O)N[C@@H](Cc1ccc(O)cc1)C(=O)N[C@@H](C)C(=O)N[C@@H](C)C(=O)N[C@@H](CCCNC(=N)N)C(=O)N[C@H](C(=O)N[C@@H](CCC(=O)O)C(=O)N[C@@H](C)C(=O)N[C@@H](CC(C)C)C(=O)N[C@H](C(=O)N[C@@H](CCCNC(=N)N)C(=O)N[C@@H](C)C(=O)N[C@@H](CC(C)C)C(=O)N[C@@H](CCC(N)=O)C(=O)N[C@@H](CCC(=O)O)C(=O)N[C@@H](CC(C)C)C(=O)N[C@@H](CCC(N)=O)C(=O)N[C@@H](CCC(=O)O)C(=O)N[C@@H](CCCCN)C(=O)N[C@@H](CC(N)=O)C(=O)N[C@@H](CCC(N)=O)C(=O)N[C@@H](C)C(=O)N[C@H](C(=O)N[C@@H](CC(C)C)C(=O)N[C@@H](CCCNC(=N)N)C(=O)N[C@@H](CCC(=O)O)C(=O)N[C@@H](CC(C)C)C(=O)O)[C@@H](C)CC)[C@@H](C)CC)[C@@H](C)CC
0.133 mL/min/kg	8.6 h	0.03 µg/mL	0.054 µg/mL	0.084 µg/mL	0.147 µg/mL	0.242 µg/mL	82 °C	H-TTWEAWDRAIAEYAARIEALIRALQELQEKNEAALREL-OH
0.433 mL/min/kg	7.6 h	0.007 µg/mL	0.021 µg/mL	0.035 µg/mL	0.03 µg/mL	0.02 µg/mL	89 °C	H-TTWEAWDRAIAEYAARIEALIRAAQELQEKNEAALREL-OH
1.1 mL/min/kg	3.4 h	0.007 µg/mL	0.021 µg/mL	0.034 µg/mL	0.024 µg/mL	0.039 µg/mL	–	H-TTWEAWDRAIAEYAARIEALIRAAQEQQEKNEAILREL-OH
0.15 mL/min/kg	9.6 h	0.065 µg/mL	0.118 µg/mL	0.154 µg/mL	0.192 µg/mL	> 20 µg/mL	–	H-TTWEAWDRAIAEYAARIEALIRALQELQEKNEAILREL-OH

Source: ChEMBL document CHEMBL1147044, “Design of helical, oligomeric HIV-1 fusion inhibitor peptides with potent activity against enfuvirtide-resistant virus” (Proc Natl Acad Sci U S A, 2007)
